What was measured:
[1] = test system: HeLa; experiment: Cytostatic activity against human HeLa cells assessed as growth inhibition after 3 days by particle counting analysis; type: functional, cell-based; conditions: 72 h
How it was run: (§1)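 Tumor cells seeded and exposed to a range of compound concentrations. Cell number counted with a particle counter after 2 days (L1210, L1210/TK) or 3 days (CEM, CEM/TK, HeLa, HeLa TK, Caco-2, Colo-320).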

[2] = test system: CCRF-CEM; experiment: Cytostatic activity against human CEM cells assessed as growth inhibition after 3 days by particle counting analysis; type: functional, cell-based; conditions: 72 h; how it was run: as §1
[3] = test system: HeLa; experiment: Cytostatic activity against thymidine kinase-deficient human HeLa cells assessed as growth inhibition after 3 days by particle counting analysis; type: functional, cell-based; conditions: 72 h; how it was run: as §1
[4] = test system: Human alphaherpesvirus 1; experiment: Antiviral activity against acyclovir-resistant thymidine kinase-deficient Herpes simplex virus 1 KOS infected in HEL cells assessed as inhibition of virus-induced cytopathicity; type: functional, organism-based; conditions: Human alphaherpesvirus 1, KOS
[5] = test system: L1210; experiment: Cytostatic activity against mouse L1210 cells assessed as growth inhibition after 2 days by particle counting analysis; type: functional, cell-based; conditions: L1210, 48 h; how it was run: as §1
[6] = Cytotoxicity against HEL cells; type: cell-based; conditions: human
[7] = test system: Felid alphaherpesvirus 1; experiment: Antiviral activity against Feline herpesvirus infected in cat CRFK cells assessed as inhibition of virus-induced cytopathicity; type: functional, organism-based; conditions: Felid alphaherpesvirus 1, CRFK
[8] = test system: Human alphaherpesvirus 2; experiment: Antiviral activity against Herpes simplex virus 2 G infected in HEL cells assessed as inhibition of virus-induced cytopathicity; type: functional, organism-based; conditions: Human alphaherpesvirus 2, strain G
[9] = test system: Human alphaherpesvirus 1; experiment: Antiviral activity against Herpes simplex virus 1 KOS infected in HEL cells assessed as inhibition of virus-induced cytopathicity; type: functional, organism-based; conditions: Human alphaherpesvirus 1, KOS
[10] = test system: CCRF-CEM; experiment: Cytotoxicity against human CEM cells; type: cell-based
[11] = test system: Human immunodeficiency virus 1; experiment: Antiviral activity against HIV1 3B infected in human CEM cells assessed as virus-induced giant cell formation after 4 days by microscopic analysis; type: functional, organism-based; conditions: Human immunodeficiency virus 1, 3B, CCRF-CEM, 96 h
How it was run: (§2)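 CEM cells (∼3 × 10^5 cells/cm3) infected with 100 CCID50/mL of HIV-1(IIIB) or HIV-2(ROD), seeded into wells with compound dilutions. Giant cell formation examined microscopically after 4 days at 37 °C.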

[12] = test system: Human immunodeficiency virus 2; experiment: Antiviral activity against HIV2 ROD infected in human CEM cells assessed as virus-induced giant cell formation after 4 days by microscopic analysis; type: functional, organism-based; conditions: Human immunodeficiency virus 2, ISOLATE ROD, CCRF-CEM, 96 h; how it was run: as §2
[13] = test system: Hepatitis C virus; experiment: Antiviral activity against Hepatitis C virus genotype 1b infected in human HuH7 cells assessed as inhibition of viral replication; type: functional, organism-based, Hepacivirus hominis
[14] = test system: Huh-7; experiment: Cytotoxicity against human HuH7 cells; type: cell-based
[15] = test system: Caco-2; experiment: Cytostatic activity against human Caco2 cells assessed as growth inhibition after 3 days by particle counting analysis; type: functional, cell-based; conditions: Caco-2, 72 h; how it was run: as §1
[16] = test system: COLO 320; experiment: Cytostatic activity against human COLO320 cells assessed as growth inhibition after 3 days by particle counting analysis; type: functional, cell-based; conditions: COLO 320, 72 h; how it was run: as §1
[17] = test system: L1210; experiment: Cytostatic activity against thymidine kinase-deficient mouse L1210 cells assessed as growth inhibition after 2 days by particle counting analysis; type: functional, cell-based; conditions: L1210, 48 h; how it was run: as §1
[18] = test system: CCRF-CEM; experiment: Cytostatic activity against thymidine kinase-deficient human CEM cells assessed as growth inhibition after 3 days by particle counting analysis; type: functional, cell-based; conditions: 72 h; how it was run: as §1

## NC(=O)c1ncn([C@@H]2O[C@H](CO)[C@@H](O)[C@H]2O)c1N [ACADESINE]
[1]
  IC50: 165 µM
[2]
  IC50: 210 µM
[3]
  IC50: ≥ 250 µM
[4]
  EC50: > 100 µM
[5]
  IC50: ≥ 250 µM
[6]
  MCC: > 100 µM
[7]
  EC50: > 100 µM
[8]
  EC50: > 100 µM
[9]
  EC50: > 100 µM

## CCCCCc1ccc(-c2cc3cn([C@H]4C[C@H](O)[C@@H](COP(=O)(N[C@@H](C)C(=O)OCc5ccccc5)N[C@@H](C)C(=O)OCc5ccccc5)O4)c(=O)nc3o2)cc1
[4]
  EC50: > 100 µM
[6]
  MCC: > 100 µM
[7]
  EC50: > 100 µM
[8]
  EC50: > 100 µM
[9]
  EC50: > 100 µM

## Nc1ncnc2c1ncn2[C@H]1CC[C@@H](CO)O1
[1]
  IC50: > 250 µM
[2]
  IC50: > 250 µM
[10]
  CC50: > 250 µM
[11]
  EC50: 7.2 µM
[12]
  EC50: 2.8 µM
[5]
  IC50: > 250 µM

## C[C@H](NP(=O)(N[C@@H](C)C(=O)OCC(C)(C)C)OC[C@@]1(N=[N+]=[N-])O[C@@H](n2ccc(=O)[nH]c2=O)[C@H](O)[C@@H]1O)C(=O)OCC(C)(C)C
[13]; Huh-7, read-out: EC50
  EC50: 22 µM
[14]; human, huh-7, read-out: CC50
  CC50: > 100 µM

## COC(=O)[C@H](C)NP(=O)(N[C@@H](C)C(=O)OC)OC[C@H]1O[C@@H](n2cnc(C(N)=O)c2N)[C@H](O)[C@@H]1O
[1]
  IC50: > 250 µM
[2]
  IC50: > 250 µM
[3]
  IC50: > 250 µM
[4]
  EC50: > 100 µM
[5]
  IC50: ≥ 250 µM
[6]
  MCC: > 100 µM
[7]
  EC50: > 100 µM
[8]
  EC50: > 100 µM
[9]
  EC50: > 100 µM

## CCCCCc1ccc(-c2cc3cn([C@H]4C[C@H](O)[C@@H](CO)O4)c(=O)nc3o2)cc1 [CF1743]
[6]
  MCC: ≥ 20 µM

## C[C@H](NP(=O)(N[C@@H](C)C(=O)OCC(C)(C)C)OC[C@@H]1CC[C@H](n2cnc3c(N)ncnc32)O1)C(=O)OCC(C)(C)C
[2]
  IC50: 36 µM
[10]
  CC50: 35 µM
[11]
  EC50: 0.1 µM
[12]
  EC50: 0.049 µM
[5]
  IC50: 76 µM

## Cc1cn([C@H]2C[C@H](N=[N+]=[N-])[C@@H](COP(=O)(N[C@@H](C)C(=O)OCC(C)(C)C)N[C@@H](C)C(=O)OCC(C)(C)C)O2)c(=O)[nH]c1=O
[10]
  CC50: 75 µM
[11]
  EC50: 0.0083 µM
[12]
  EC50: 0.013 µM

## C[C@H](NP(=O)(N[C@@H](C)C(=O)OCC(C)(C)C)OC[C@@]1(N=[N+]=[N-])O[C@@H](n2ccc(N)nc2=O)[C@H](O)[C@@H]1O)C(=O)OCC(C)(C)C
[13]; Huh-7, read-out: EC50
  EC50: > 40 µM
[14]; human, huh-7, read-out: CC50
  CC50: 72 µM

## C[C@H](NP(=O)(N[C@@H](C)C(=O)OCc1ccccc1)OC[C@H]1O[C@@H](n2cnc(C(N)=O)n2)[C@H](O)[C@@H]1O)C(=O)OCc1ccccc1
[13]; Huh-7, read-out: EC50
  EC50: > 100 µM
[14]; Homo sapiens, Huh-7, read-out: EC50 (the source's name)
  CC50: > 100 µM

## CC(=O)Nc1ccn([C@H]2CS[C@@H](CO)O2)c(=O)n1
[1]
  IC50: 242 µM
[2]
  IC50: > 250 µM
[15]
  IC50: > 250 µM
[16]
  IC50: ≥ 250 µM
[3]
  IC50: > 250 µM
[17]
  IC50: > 250 µM
[18]
  IC50: > 250 µM
[5]
  IC50: > 250 µM

## Cc1cn([C@H]2C[C@H](N=[N+]=[N-])[C@@H](COP(=O)(N[C@@H](C)C(=O)OCc3ccccc3)N[C@@H](C)C(=O)OCc3ccccc3)O2)c(=O)[nH]c1=O
[10]
  CC50: 30 µM
[11]
  EC50: 0.0092 µM
[12]
  EC50: 0.03 µM

## C[C@H](NP(=O)(N[C@@H](C)C(=O)OCc1ccccc1)OC[C@@H]1C=C[C@H](n2cnc3c(NC4CC4)nc(N)nc32)C1)C(=O)OCc1ccccc1
[1]
  IC50: 23 µM
[2]
  IC50: 19 µM
[11]
  EC50: 0.56 µM
[12]
  EC50: 1.1 µM
[5]
  IC50: 54 µM

## Nc1nc(NC2CC2)c2ncn([C@H]3C=C[C@@H](CO)C3)c2n1 [ABACAVIR]
[1]
  IC50: 170 µM
[2]
  IC50: > 250 µM
[10]
  CC50: > 250 µM
[11]
  EC50: 23 µM
[12]
  EC50: 18 µM
[5]
  IC50: > 250 µM

## C[C@H](NP(=O)(N[C@@H](C)C(=O)OCc1ccccc1)OC[C@@]1(N=[N+]=[N-])O[C@@H](n2ccc(=O)[nH]c2=O)[C@H](O)[C@@H]1O)C(=O)OCc1ccccc1
[13]; Huh-7, read-out: EC50
  EC50: > 40 µM
[14]; human, huh-7, read-out: CC50
  CC50: > 100 µM

## Cc1cn([C@H]2C=C[C@@H](COP(=O)(N[C@@H](C)C(=O)OC3CCCCC3)N[C@@H](C)C(=O)OC3CCCCC3)O2)c(=O)[nH]c1=O
[1]
  IC50: 96 µM
[2]
  IC50: 73 µM
[15]
  IC50: 135 µM
[11]
  EC50: 0.15 µM
[3]
  IC50: 36 µM
[12]
  EC50: 0.38 µM
[17]
  IC50: 25 µM
[18]
  IC50: 54 µM
[5]
  IC50: 29 µM

## C[C@H](NP(=O)(N[C@@H](C)C(=O)OCc1ccccc1)OC[C@@]1(N=[N+]=[N-])O[C@@H](n2ccc(N)nc2=O)[C@H](O)[C@@H]1O)C(=O)OCc1ccccc1
[13]; Huh-7, read-out: EC50
  EC50: > 40 µM
[14]; human, huh-7, read-out: CC50
  CC50: > 100 µM

## C[C@H](NP(=O)(N[C@@H](C)C(=O)OCC(C)(C)C)OC[C@H]1O[C@@H](n2cnc(C(N)=O)n2)[C@H](O)[C@@H]1O)C(=O)OCC(C)(C)C
[13]; Huh-7, read-out: ED50 (the source's name)
  EC50: > 100 µM
[14]; human, huh-7, read-out: ED50 (the source's name)
  CC50: > 100 µM

## C[C@H](NP(=O)(N[C@@H](C)C(=O)OCC(C)(C)C)OC[C@@H]1C=C[C@H](n2cnc3c(NC4CC4)nc(N)nc32)C1)C(=O)OCC(C)(C)C
[1]
  IC50: 36 µM
[2]
  IC50: 27 µM
[11]
  EC50: 1.5 µM
[12]
  EC50: 1.2 µM
[5]
  IC50: 48 µM

## Cc1cn([C@H]2C[C@H](N=[N+]=[N-])[C@@H](CO)O2)c(=O)[nH]c1=O [ZIDOVUDINE]
[10]
  CC50: > 250 µM
[11]
  EC50: 0.012 µM
[12]
  EC50: 0.067 µM

## CCOc1nc(N)nc2c1ncn2[C@@H]1O[C@H](COP(=O)(N[C@H](C)C(=O)OCC(C)(C)C)N[C@H](C)C(=O)OCC(C)(C)C)[C@@H](O)[C@@]1(C)F
[13]; Huh-7, read-out: EC50
  EC50: 0.23 µM
[14]; human, huh-7, read-out: CC50
  CC50: > 100 µM

## C[C@H](NP(=O)(N[C@@H](C)C(=O)OCc1ccccc1)OC[C@H]1O[C@@H](n2cnc(C(N)=O)c2N)[C@H](O)[C@@H]1O)C(=O)OCc1ccccc1
[1]
  IC50: > 250 µM
[2]
  IC50: > 250 µM
[3]
  IC50: > 250 µM
[4]
  EC50: > 100 µM
[5]
  IC50: > 250 µM
[6]
  MCC: > 100 µM
[7]
  EC50: > 100 µM
[8]
  EC50: > 100 µM
[9]
  EC50: > 100 µM

## CCOc1nc(N)nc2c1ncn2[C@@H]1O[C@H](COP(=O)(N[C@@H](C)C(=O)OCC(C)(C)C)N[C@@H](C)C(=O)OCC(C)(C)C)[C@@H](O)[C@@]1(C)F
[13]; Huh-7, read-out: EC50
  EC50: 0.05 µM
[14]; human, huh-7, read-out: CC50
  CC50: 73 µM

## CC(=O)Nc1ccn([C@H]2CS[C@@H](COP(=O)(N[C@@H](C)C(=O)OCc3ccccc3)N[C@@H](C)C(=O)OCc3ccccc3)O2)c(=O)n1
[1]
  IC50: 155 µM
[2]
  IC50: 120 µM
[15]
  IC50: ≥ 250 µM
[16]
  IC50: > 250 µM

— ChEMBL document CHEMBL3085645, “Design, synthesis and biological evaluation of phosphorodiamidate prodrugs of antiviral and anticancer nucleosides” (Eur J Med Chem, 2013)
